Measurements from ChEMBL document CHEMBL1212857, “Syntheses and pharmacological characterization of novel thiazole derivatives as potential mGluR5 PET ligands” (Bioorg Med Chem, 2010).
Values belong to the molecule of their own block, whether it stands above or below them.

Key:
[1] = biological target: Metabotropic glutamate receptor 5 (Rattus norvegicus, UniProt P31424); experiment: Displacement of [3H]M-MPEP from mGluR5 in Sprague-Dawley rat brain membranes (cerebellum removed) after 45 mins by liquid scintillation counting
[2] = tested on: Hippocampus; experiment: Drug uptake in Sprague-Dawley rat hippocampus at 0.5 to 5 nM after 45 mins by autoradiography; type: ADME, tissue-based; conditions: 0.75 h, 0.005 µM
How it was run: (§1)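 Frozen rat brain slices thawed 30 min at rt, preincubated 10 min at 4 °C in HEPES–BSA buffer pH 7.4, then covered with 0.5 or 5 nM [18F] tracer for 45 min at rt in a humid chamber. Blocking was by co-incubation with excess unlabeled ABP688. Washes were 3×3 min in HEPES buffer and 2×5 s in water at 4 °C, followed by 40 min drying and 7 min phosphor-plate exposure.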

[3] = tested on: Plasma; experiment: Metabolic stability in human plasma after 120 mins by UPLC analysis; type: ADME, cell-free; conditions: 2 h
How it was run: (§2)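 [18F] tracer in ethanol added to human or rat plasma and incubated at 37 °C for 120 min. Aliquots taken at 0, 30, 60, 90 and 120 min into ice-cold acetonitrile, centrifuged (5000g, 4 °C, 10 min), and supernatant analysed by radio-UPLC.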

[4] = Metabolic stability in rat liver microsomes assessed as compound remaining after 60 mins by UPLC analysis; type: ADME, Microsome; conditions: read-out: Stability
How it was run: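 Pooled rat liver microsomes (0.52 mg/mL protein). Tracer (20–50 nM) preincubated 5 min with 10 mM NADPH in 0.1 M phosphate pH 7.4 at 37 °C before microsomes were added; testosterone served as positive control and boiled microsomes as negative control. Reactions quenched with ice-cold acetonitrile at 0, 15, 30 and 60 min, centrifuged, and supernatant run by UPLC.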

[5] = Lipophilicity, log D of the compound at pH 7.4 by shake flask method; type: physicochemical; conditions: buffer
How it was run: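 Shake-flask log D (n = 5): [18F] tracer (80 kBq) added to 0.5 mL 1-octanol and 0.5 mL phosphate buffer pH 7.4, each pre-saturated with the other. Mixed 15 min, centrifuged at 5000g for 5 min, and radioactivity in each phase gamma-counted.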

[6] = tested on: Plasma; experiment: Metabolic stability in rat plasma after 120 mins by UPLC analysis; type: ADME, cell-free; conditions: 2 h
How it was run: as §2

[7] = tested on: Striatum; experiment: Drug uptake in Sprague-Dawley rat striatum at 0.5 to 5 nM after 45 mins by autoradiography; type: ADME, tissue-based; conditions: 0.75 h, 0.005 µM
How it was run: as §1

[8] = tested on: Cortex; experiment: Drug uptake in Sprague-Dawley rat cortex at 0.5 to 5 nM after 45 mins by autoradiography; type: ADME, tissue-based; conditions: 0.75 h, 0.005 µM
How it was run: as §1

[9] = tested on: Brain; experiment: Drug uptake in Sprague-Dawley rat brain slices at 0.5 to 5 nM after 45 mins by autoradiography in presence of 500 nM of ABP688; type: ADME, tissue-based; conditions: 0.75 h, 0.005 µM
How it was run: as §1

Metabotropic glutamate receptor 5, sequence (P31424 whole entry): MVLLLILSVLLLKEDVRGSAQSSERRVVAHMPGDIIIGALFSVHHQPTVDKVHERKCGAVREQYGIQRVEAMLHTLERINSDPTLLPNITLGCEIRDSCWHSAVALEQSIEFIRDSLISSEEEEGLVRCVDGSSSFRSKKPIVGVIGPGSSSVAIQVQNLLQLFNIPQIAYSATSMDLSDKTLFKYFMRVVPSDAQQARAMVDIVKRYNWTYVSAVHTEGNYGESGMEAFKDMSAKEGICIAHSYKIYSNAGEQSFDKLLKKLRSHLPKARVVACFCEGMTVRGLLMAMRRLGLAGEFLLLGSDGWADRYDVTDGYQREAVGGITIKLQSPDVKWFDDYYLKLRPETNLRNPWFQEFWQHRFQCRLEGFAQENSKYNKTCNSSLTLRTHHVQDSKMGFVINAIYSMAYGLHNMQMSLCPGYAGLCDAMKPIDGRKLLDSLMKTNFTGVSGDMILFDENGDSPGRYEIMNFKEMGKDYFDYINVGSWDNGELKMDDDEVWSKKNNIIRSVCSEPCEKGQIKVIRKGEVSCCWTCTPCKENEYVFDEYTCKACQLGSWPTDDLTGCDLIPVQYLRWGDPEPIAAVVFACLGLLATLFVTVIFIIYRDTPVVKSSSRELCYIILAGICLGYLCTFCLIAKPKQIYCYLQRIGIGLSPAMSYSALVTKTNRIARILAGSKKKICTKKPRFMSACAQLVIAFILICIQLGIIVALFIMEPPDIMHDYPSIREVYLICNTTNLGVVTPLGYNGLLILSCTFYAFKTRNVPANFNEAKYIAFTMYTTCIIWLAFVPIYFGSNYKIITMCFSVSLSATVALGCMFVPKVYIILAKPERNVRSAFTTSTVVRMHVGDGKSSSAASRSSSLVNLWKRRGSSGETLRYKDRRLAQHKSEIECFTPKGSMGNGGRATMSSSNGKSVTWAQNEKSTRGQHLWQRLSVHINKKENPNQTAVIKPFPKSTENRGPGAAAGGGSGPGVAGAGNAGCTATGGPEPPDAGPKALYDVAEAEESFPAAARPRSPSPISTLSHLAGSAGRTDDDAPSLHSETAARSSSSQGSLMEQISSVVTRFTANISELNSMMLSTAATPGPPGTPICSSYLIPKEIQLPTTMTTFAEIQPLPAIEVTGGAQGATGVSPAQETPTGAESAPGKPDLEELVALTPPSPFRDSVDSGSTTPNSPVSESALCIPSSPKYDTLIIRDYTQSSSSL

Ki [1]: 5.5 nM
Compound: CO/N=C1/C=C(C#Cc2csc(CF)n2)CCC1

Ki [1]: 20.3 nM
Compound: CO/N=C1/C=C(C#Cc2nccs2)CCC1

Ki [1]: 36 nM
Compound: FCCOCCO/N=C1/C=C(C#Cc2cscn2)CCC1

Ki [1]: 21.9 nM
Compound: Cc1nc(C#CC2=C/C(=N/OCCOCCF)CCC2)cs1

Drug uptake [2]: Active
Stability [3]: Stable
remaining at 1 h [4]: 93%
logD [5]: 1.6
Stability [6]: Stable
Drug uptake [7]: Active
Drug uptake [8]: Active
Drug uptake [9]: Not Active
Compound: CO/N=C1/C=C(C#Cc2csc(C[18F])n2)CCC1
